Experimental data taken from ChEMBL document CHEMBL2086296, “Synthesis of novel quinoline-2-one based chalcones of potential anti-tumor activity” (Eur J Med Chem, 2012).

Assays:
OVCAR-3 = assay: Cytotoxicity against human OVCAR3 cells after 24 hrs by SRB assay; type: functional; conditions: OVCAR-3, 24 h
In short: (§1)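 NCI 60-line screen. Cells in RPMI 1640 with 5% FBS and 2 mM L-glutamine, seeded at 5,000–40,000 cells/well by doubling time, then incubated 24 h at 37 °C, 5% CO2 before dosing. Time-zero plates fixed with TCA at drug addition. DMSO stocks diluted in medium with gentamicin to five concentrations, […]. Protein read by SRB staining. GI50, TGI and LC50 derived relative to control and time-zero.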

LOX IMVI [1] = assay: (§2) Cytotoxicity against human LOXIMVI cells after 24 hrs by SRB assay; type: functional; in short: as §1
MDA-MB-231 [2] = assay: (§3) Cytotoxicity against human MDA-MB-231 cells after 24 hrs by SRB assay; type: cell-based; conditions: mda-mb-231, 24 h
In short: (§4)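 NCI 60-cell screen. Cells grown in RPMI 1640 with 5% FBS and 2 mM L-glutamine, seeded at 5,000–40,000 cells/well, preincubated 24 h at 37 °C in 5% CO2. Drug stock in DMSO, diluted in medium with gentamicin; five final concentrations, 100, 10, 1.0, 0.1 and […]. Time-zero plates were TCA-fixed. Protein read by SRB staining; GI50, TGI and LC50 taken relative to time-zero.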

CAKI-1 = assay: Cytotoxicity against human CAKI-1 cells after 24 hrs by SRB assay; type: cell-based; conditions: caki-1, 24 h; in short: as §4
HL-60 = assay: Cytotoxicity against human HL60 cells after 24 hrs by SRB assay; type: cell-based; conditions: hl-60, 24 h; in short: as §4
HOP-62 = assay: Cytotoxicity against human HOP62 cells after 24 hrs by SRB assay; type: functional; conditions: HOP-62, 24 h; in short: as §1
MOLT-4 [3] = assay: (§5) Cytotoxicity against human MOLT4 cells after 24 hrs by SRB assay; type: functional; conditions: MOLT-4, 24 h; in short: as §1
MDA-MB-435 = assay: Cytotoxicity against human MDA-MB-435 cells after 24 hrs by SRB assay; type: functional; conditions: MDA-MB-435, 24 h; in short: as §1
HCT-116 = assay: Cytotoxicity against human HCT116 cells after 24 hrs by SRB assay; type: cell-based; conditions: hct-116, 24 h; in short: as §4
EKVX [4] = assay: (§6) Cytotoxicity against human EKVX cells after 24 hrs by SRB assay; type: cell-based; in short: as §4
OVCAR-4 = assay: Cytotoxicity against human OVCAR4 cells after 24 hrs by SRB assay; type: cell-based; conditions: ovcar-4, 24 h; in short: as §4
RXF 393 = assay: Cytotoxicity against human RXF393 cells after 24 hrs by SRB assay; type: cell-based; conditions: rxf 393, 24 h; in short: as §4
NCI/ADR-RES [5] = assay: (§7) Cytotoxicity against human NCI/ADR-RES cells after 24 hrs by SRB assay; type: cell-based; in short: as §4
MOLT-4 [6] = assay: as §5; type: cell-based; conditions: molt-4, 24 h; in short: as §4
SN12C = assay: Cytotoxicity against human SN12C cells after 24 hrs by SRB assay; type: cell-based
In short: (§8)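 NCI 60-cell-line screen: cells grown in RPMI 1640 with 5% FBS and 2 mM L-glutamine, seeded at 5,000–40,000 cells/well by doubling time, and preincubated 24 h at 37 °C in 5% CO2. Time-zero plates were TCA-fixed. DMSO stocks were diluted in medium with gentamicin to five concentrations (100, 10, 1.0, 0.1, […]). Protein was read by SRB, and GI50, TGI and LC50 were derived against time-zero.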

OVCAR-8 [7] = assay: (§9) Cytotoxicity against human OVCAR8 cells after 24 hrs by SRB assay; type: cell-based; conditions: ovcar-8, 24 h; in short: as §4
UACC-62 [8] = assay: (§10) Cytotoxicity against human UACC62 cells after 24 hrs by SRB assay; type: functional; conditions: UACC-62, 24 h
In short: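 NCI 60-cell screen. Cells are grown in RPMI 1640 with 5% FBS and 2 mM L-glutamine and seeded at 5,000–40,000 cells/well according to doubling time. They are preincubated 24 h at 37 °C in 5% CO2, and Tz plates are TCA-fixed at drug addition. Drug stock is in DMSO, diluted in medium with gentamicin, and tested at five concentrations (100, 10, 1.0, 0.1, […]). Protein is read by SRB staining. GI50, TGI and LC50 are derived relative to time-zero and control wells.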

DU-145 = assay: Cytotoxicity against human DU145 cells after 24 hrs by SRB assay; type: functional; conditions: DU-145, 24 h; in short: as §1
UACC-62 [9] = assay: as §10; type: cell-based; conditions: uacc-62, 24 h; in short: as §8
EKVX [10] = assay: as §6; type: functional; in short: as §1
SW-620 = assay: Cytotoxicity against human SW620 cells after 24 hrs by SRB assay; type: cell-based; conditions: sw-620, 24 h; in short: as §8
TK-10 = assay: Cytotoxicity against human TK10 cells after 24 hrs by SRB assay; type: cell-based; conditions: tk-10, 24 h; in short: as §8
MDA-MB-231 [11] = assay: as §3; type: functional; conditions: MDA-MB-231, 24 h; in short: as §1
HOP-92 = assay: Cytotoxicity against human HOP92 cells after 24 hrs by SRB assay; type: cell-based; conditions: hop-92, 24 h; in short: as §4
NCI-H460 = assay: Cytotoxicity against human NCI-H460 cells after 24 hrs by SRB assay; type: cell-based; conditions: nci-h460, 24 h; in short: as §4
COLO 205 = assay: Cytotoxicity against human COLO205 cells after 24 hrs by SRB assay; type: functional; conditions: COLO 205, 24 h; in short: as §1
ACHN = assay: Cytotoxicity against human ACHN cells after 24 hrs by SRB assay; type: cell-based; in short: as §4
OVCAR-8 [12] = assay: as §9; type: functional; conditions: OVCAR-8, 24 h; in short: as §1
BT-549 = assay: Cytotoxicity against human BT549 cells after 24 hrs by SRB assay; type: cell-based; conditions: bt-549, 24 h; in short: as §4
SK-MEL-5 = assay: Cytotoxicity against human SK-MEL-5 cells after 24 hrs by SRB assay; type: functional; conditions: SK-MEL-5, 24 h; in short: as §1
MCF7 = assay: Cytotoxicity against human MCF7 cells after 24 hrs by SRB assay; type: functional; conditions: MCF7, 24 h; in short: as §1
SF-539 = assay: Cytotoxicity against human SF539 cells after 24 hrs by SRB assay; type: functional; conditions: SF-539, 24 h; in short: as §1
NCI-H226 = assay: Cytotoxicity against human NCI-H226 cells after 24 hrs by SRB assay; type: functional; conditions: NCI-H226, 24 h; in short: as §1
NCI/ADR-RES [13] = assay: as §7; type: functional; in short: as §1
[14] = (§11) Cytotoxicity against human Hs 578T cells after 24 hrs by SRB assay; type: cell-based; in short: as §4
SNB-75 = assay: Cytotoxicity against human SNB75 cells after 24 hrs by SRB assay; type: cell-based; conditions: snb-75, 24 h; in short: as §8
OVCAR-5 = assay: Cytotoxicity against human OVCAR5 cells after 24 hrs by SRB assay; type: cell-based; conditions: ovcar-5, 24 h; in short: as §4
[15] = as §11; type: functional; in short: as §1
LOX IMVI [16] = assay: as §2; type: cell-based; in short: as §4

SMILES: O=C(/C=C/c1cc2ccccc2[nH]c1=O)/C=C/c1cc2ccccc2[nH]c1=O
- GI50 (OVCAR-3): 4.2 µM
- TGI (OVCAR-3): > 100 µM
- GI50 (LOX IMVI [1]): 0.134 µM
- TGI (LOX IMVI [1]): 0.352 µM
- LC50 (MDA-MB-231 [2]): > 100 µM
- LC50 (CAKI-1): > 100 µM
- LC50 (HL-60): > 100 µM
- GI50 (HOP-62): 3.65 µM
- TGI (HOP-62): > 100 µM
- GI50 (MOLT-4 [3]): 2.27 µM
- TGI (MOLT-4 [3]): > 100 µM
- GI50 (MDA-MB-435): 0.258 µM
- TGI (MDA-MB-435): 0.81 µM
- LC50 (HCT-116): > 100 µM
- LC50 (EKVX [4]): > 100 µM
- LC50 (OVCAR-4): > 100 µM
- LC50 (RXF 393): 7.73 µM
- LC50 (NCI/ADR-RES [5]): > 100 µM
- LC50 (MOLT-4 [6]): > 100 µM
- LC50 (SN12C): > 100 µM
- LC50 (OVCAR-8 [7]): > 100 µM
- GI50 (UACC-62 [8]): 4.61 µM
- TGI (UACC-62 [8]): > 100 µM
- GI50 (DU-145): 4.18 µM
- TGI (DU-145): > 100 µM
- LC50 (UACC-62 [9]): > 100 µM
- GI50 (EKVX [10]): 2.61 µM
- TGI (EKVX [10]): > 100 µM
- LC50 (SW-620): > 100 µM
- LC50 (TK-10): > 100 µM
- GI50 (MDA-MB-231 [11]): 3.49 µM
- TGI (MDA-MB-231 [11]): > 100 µM
- LC50 (HOP-92): > 100 µM
- LC50 (NCI-H460): > 100 µM
- GI50 (COLO 205): 2.89 µM
- TGI (COLO 205): > 100 µM
- LC50 (ACHN): > 100 µM
- GI50 (OVCAR-8 [12]): 2.6 µM
- TGI (OVCAR-8 [12]): > 100 µM
- LC50 (BT-549): > 100 µM
- GI50 (SK-MEL-5): 5.63 µM
- TGI (SK-MEL-5): > 100 µM
- GI50 (MCF7): 0.327 µM
- TGI (MCF7): > 100 µM
- GI50 (SF-539): 2.13 µM
- TGI (SF-539): > 100 µM
- GI50 (NCI-H226): 2.77 µM
- TGI (NCI-H226): 8.01 µM
- GI50 (NCI/ADR-RES [13]): > 100 µM
- TGI (NCI/ADR-RES [13]): > 100 µM

SMILES: COc1ccc(C(=O)/C=C/c2cc3ccccc3[nH]c2=O)cc1
- GI50 (OVCAR-3): 2.49 µM
- TGI (OVCAR-3): 6.72 µM
- GI50 (LOX IMVI [1]): 1.85 µM
- TGI (LOX IMVI [1]): 5.54 µM
- LC50 (MDA-MB-231 [2]): > 100 µM
- LC50 (CAKI-1): 6.9 µM
- LC50 (HL-60): > 100 µM
- GI50 (HOP-62): 3.68 µM
- TGI (HOP-62): 11.6 µM
- GI50 (MOLT-4 [3]): 3.39 µM
- TGI (MOLT-4 [3]): > 100 µM
- LC50 [14]: > 100 µM
- GI50 (MDA-MB-435): 3.92 µM
- TGI (MDA-MB-435): 17.4 µM
- LC50 (HCT-116): 31.6 µM
- LC50 (SNB-75): 47.2 µM
- LC50 (OVCAR-5): > 100 µM
- LC50 (EKVX [4]): > 100 µM
- LC50 (OVCAR-4): > 100 µM
- GI50 [15]: 3.3 µM
- TGI [15]: > 100 µM
- LC50 (RXF 393): 33.5 µM
- LC50 (LOX IMVI [16]): 33.3 µM
- LC50 (NCI/ADR-RES [5]): > 100 µM
- LC50 (MOLT-4 [6]): > 100 µM
- LC50 (SN12C): > 100 µM
- LC50 (OVCAR-8 [7]): > 100 µM
- GI50 (UACC-62 [8]): 4.38 µM
- TGI (UACC-62 [8]): 19.3 µM
- GI50 (DU-145): 3.14 µM
- TGI (DU-145): 11.2 µM
- LC50 (UACC-62 [9]): 60.2 µM
- GI50 (EKVX [10]): 4.4 µM
- TGI (EKVX [10]): 83.8 µM
- LC50 (SW-620): 40.2 µM
- LC50 (TK-10): > 100 µM
- GI50 (MDA-MB-231 [11]): 3.29 µM
- TGI (MDA-MB-231 [11]): 17.9 µM
- LC50 (HOP-92): 80.9 µM
- LC50 (NCI-H460): 66.8 µM
- GI50 (COLO 205): 3.66 µM
- TGI (COLO 205): 13.4 µM
- LC50 (ACHN): 57 µM
- GI50 (OVCAR-8 [12]): 3.57 µM
- TGI (OVCAR-8 [12]): > 100 µM
- LC50 (BT-549): 46.3 µM
- GI50 (SK-MEL-5): 5.73 µM
- TGI (SK-MEL-5): 18.1 µM
- GI50 (MCF7): 2.86 µM
- TGI (MCF7): 88.7 µM
- GI50 (SF-539): 2.76 µM
- TGI (SF-539): 7.49 µM
- GI50 (NCI-H226): 5.57 µM
- TGI (NCI-H226): > 100 µM
- GI50 (NCI/ADR-RES [13]): 2.63 µM
- TGI (NCI/ADR-RES [13]): 8.44 µM
